# According to ChEMBL document CHEMBL1141183, “Development of potent mu-opioid receptor ligands using unique tyrosine analogues of endomorphin-2” (J Med Chem, 2005):
# Active and inactive are the calls of the source. The rule behind the calls is not given here.
# Legend:
# Mu-type opioid receptor [1] = biological target: Mu-type opioid receptor (Cavia porcellus, UniProt P97266); assay: In vitro inhibition of opioid receptor mu using isolated guinea pig ileum; assay type: tissue-based
# How it was run: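 Myenteric plexus longitudinal muscle strips (2-3 cm) from small intestine of male Hartley guinea pigs, in organ bath with physiological salt buffer, pH 7.5, for μ-receptor agonism.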
# [2] = biological target: Delta-type opioid receptor (Mus musculus, UniProt P32300); assay: In vitro inhibition of opioid receptor delta using mouse vas deferens; assay type: tissue-based
# Sequence of Delta-type opioid receptor (Mus musculus, UniProt P32300) (P32300 whole entry): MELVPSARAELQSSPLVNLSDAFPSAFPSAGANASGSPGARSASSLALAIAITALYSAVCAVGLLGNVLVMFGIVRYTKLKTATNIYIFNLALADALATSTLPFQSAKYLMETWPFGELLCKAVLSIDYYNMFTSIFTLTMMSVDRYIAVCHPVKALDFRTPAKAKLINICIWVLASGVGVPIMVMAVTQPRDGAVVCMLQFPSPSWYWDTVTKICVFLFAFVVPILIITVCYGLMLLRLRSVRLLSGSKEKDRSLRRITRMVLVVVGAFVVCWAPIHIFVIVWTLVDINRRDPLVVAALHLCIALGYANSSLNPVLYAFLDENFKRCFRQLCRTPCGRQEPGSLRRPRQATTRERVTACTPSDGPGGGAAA
# [3] = biological target: Delta-type opioid receptor (Rattus norvegicus, UniProt P33533); assay: Inhibition of [3H]DPDPE binding to delta-Opioid receptor
# Sequence of Delta-type opioid receptor (Rattus norvegicus, UniProt P33533) (P33533 whole entry): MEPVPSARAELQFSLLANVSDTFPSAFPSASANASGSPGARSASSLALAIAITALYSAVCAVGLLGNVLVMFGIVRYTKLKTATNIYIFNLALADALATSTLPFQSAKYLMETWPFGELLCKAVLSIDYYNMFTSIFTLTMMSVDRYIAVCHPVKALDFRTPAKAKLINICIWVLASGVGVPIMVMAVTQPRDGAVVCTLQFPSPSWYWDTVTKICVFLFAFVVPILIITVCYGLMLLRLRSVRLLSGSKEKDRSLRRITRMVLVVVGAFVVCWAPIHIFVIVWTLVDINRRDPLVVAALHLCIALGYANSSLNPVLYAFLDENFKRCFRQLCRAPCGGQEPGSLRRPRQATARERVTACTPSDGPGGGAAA
# How it was run: (§1)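 Synaptosomal membranes preincubated to remove endogenous opioids, washed, stored at -80 °C with protease inhibitor. μ sites labelled with [3H]DAMGO, δ with [3H]DPDPE; nonspecific binding set by 2 µM unlabelled peptide. Filtration on polyethylenimine-soaked GF/C filters, scintillation counting. Five to seven peptide doses in duplicate, several preparations. Ki by Cheng-Prusoff.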
# Mu-type opioid receptor [4] = biological target: Mu-type opioid receptor (Rattus norvegicus, UniProt P33535); assay: Inhibition of [3H]DAMGO binding to mu-Opioid receptor; how it was run: as §1
# Sequence of Mu-type opioid receptor (Rattus norvegicus, UniProt P33535) (P33535 whole entry): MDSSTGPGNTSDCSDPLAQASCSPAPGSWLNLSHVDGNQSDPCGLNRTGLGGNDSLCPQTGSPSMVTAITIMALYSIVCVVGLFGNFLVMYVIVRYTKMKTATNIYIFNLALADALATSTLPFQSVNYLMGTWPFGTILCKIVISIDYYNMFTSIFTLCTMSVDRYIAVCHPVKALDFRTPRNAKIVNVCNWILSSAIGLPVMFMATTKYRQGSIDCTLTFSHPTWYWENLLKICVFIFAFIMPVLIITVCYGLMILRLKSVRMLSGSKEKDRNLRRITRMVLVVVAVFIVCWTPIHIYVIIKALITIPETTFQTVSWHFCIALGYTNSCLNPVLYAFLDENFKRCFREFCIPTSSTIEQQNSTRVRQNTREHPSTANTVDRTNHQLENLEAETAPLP
# [5] = biological target: Opioid receptors; mu & delta (Rattus norvegicus) (UniProt P33533+P33535); assay: Relative binding to delta and mu Opioid receptors (ratio of Ki); assay type: protein assay
# Sequence of Opioid receptors; mu & delta (Rattus norvegicus) (P33533 whole entry, looked up): as the sequence (P33533 whole entry) above
# Sequence of Opioid receptors; mu & delta (Rattus norvegicus) (P33535 whole entry, looked up): as the sequence (P33535 whole entry) above
# Mus musculus = species: Mus musculus; assay: Inhibition of electrically evoked contraction in mice by tail flick method; nd=None detected; assay type: functional, organism-based
# Sequence of Mu-type opioid receptor (Cavia porcellus, UniProt P97266) (P97266 whole entry): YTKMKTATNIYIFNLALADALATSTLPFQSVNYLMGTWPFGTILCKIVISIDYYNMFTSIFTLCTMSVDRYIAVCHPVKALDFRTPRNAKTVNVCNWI
SMILES,IC50 (Mu-type opioid receptor [1]) [nM],IC50 [2] [nM],Ki [3] [nM],Ki (Mu-type opioid receptor [4]) [nM],Ratio [5],inhibition (Mus musculus)
Cc1cc(O)c(C)c(C)c1C[C@H](N)C(=O)N1CCC[C@H]1C(=O)N[C@@H](Cc1ccccc1)C(=O)N[C@@H](Cc1ccccc1)C(N)=O,2.31,46.4,593,0.111,5350,–
Cc1cc(O)ccc1C[C@H](N)C(=O)N1CCC[C@H]1C(=O)N[C@@H](Cc1ccccc1)C(=O)N[C@@H](Cc1ccccc1)C(N)=O,0.924,28.7,529,0.132,4000,–
CCc1cc(O)cc(C)c1C[C@H](N)C(=O)N1CCC[C@H]1C(=O)N[C@@H](Cc1ccccc1)C(=O)N[C@@H](Cc1ccccc1)C(N)=O,0.623,1.08,55.7,0.063,884,–
CCc1cc(O)cc(CC)c1C[C@H](N)C(=O)N1CCC[C@H]1C(=O)N[C@@H](Cc1ccccc1)C(=O)N[C@@H](Cc1ccccc1)C(N)=O,0.903,47.1,69.7,0.084,830,–
Cc1cc(O)cc(C(C)C)c1C[C@H](N)C(=O)N1CCC[C@H]1C(=O)N[C@@H](Cc1ccccc1)C(=O)N[C@@H](Cc1ccccc1)C(N)=O,10.6,601,190,0.15,1270,–
CC(C)c1cc(O)cc(C(C)C)c1C[C@H](N)C(=O)N1CCC[C@H]1C(=O)N[C@@H](Cc1ccccc1)C(=O)N[C@@H](Cc1ccccc1)C(N)=O,299,> 10000,105,2.29,46,inactive
